{"source": "PubChem BioAssay AID651952", "about": "(The Scripps Research Institute Molecular Screening Center, 2012)", "note": "About 940 (39%) of roughly 2,400 compounds were called active. The list is a sample of the results. Values without a mark were called inactive.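 Rule for the calls: active = inhibition above the plate's mean compound inhibition plus 3 SD, computed per plate (cut at about 22% in these data); inactive = the rest.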", "data": [{"experiment": "inhibition of ATP-evoked calcium response in CHO-Ga16 cells, counter-screen for TAAR1 agonist project, cell-based, fluorescence (AID 651952);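 note: 0% = EC80 ATP with DMSO and 100% = DMSO wells without ATP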", "conditions": "CHO-Ga16 ATP-induced calcium, Fluo-8 fluorescence; at 3 µM; stronger effect = higher value", "outline": "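replicates = triplicate wells per compound | material = CHO-Gα16 parent cell line without hTAAR1 | incubation = 17–24 h seeding, dye 75 min 37 °C, 30 min RT | measure = percent inhibition from peak-to-pre-ATP-basal fluorescence ratio, scaled between controls | signal = Fluo-8 fluorescence, Ex 470–495 nm, Em 515–575 nm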", "values": [{"smiles": "CCC(c1nnnn1Cc1ccco1)N(CCc1ccccc1)Cc1cc2ccc(OC)cc2[nH]c1=O", "note": "(stereo not drawn)", "inhibition": "15.3%"}, {"smiles": "CCC(C(=O)Nc1ccc(C(C)C)cc1)c1ccccc1", "note": "(stereo not drawn)", "inhibition": "68% (active)"}, {"smiles": "Nc1nnn(CC(=O)N/N=C/c2ccccc2)n1", "inhibition": "0.58%"}, {"smiles": "Cc1ccccc1NC(=S)NC(=O)Cc1ccc(Cl)cc1", "inhibition": "44.5% (active)"}, {"smiles": "NC(c1ccccc1)c1csc(NC(=O)Nc2cccc(C(F)(F)F)c2)n1", "note": "(stereo not drawn)", "inhibition": "48% (active)"}, {"smiles": "COc1ccc(CC(N)c2csc(NC(=O)Cc3ccccc3)n2)cc1", "note": "(stereo not drawn)", "inhibition": "20.4%"}, {"smiles": "COC(=O)c1[nH]c2cccc(C)c2c1NC(=O)CN1CCCc2ccccc21", "inhibition": "22.5% (active)"}, {"smiles": "OC(CNCCc1ccc(Cl)cc1Cl)COc1ccccc1", "note": "(stereo not drawn)", "inhibition": "16.3%"}, {"smiles": "CCN(CC)c1ccc2oc(=O)c(C)nc2c1", "inhibition": "37.7% (active)"}, {"smiles": "Cc1ccn2c(=O)c(C(=O)NCCC3=CCCCC3)c(O)nc2c1", "inhibition": "-3.36%"}, {"smiles": "COc1ccc(C(=O)NNC(=S)NC(=O)c2ccccc2)cc1", "inhibition": "44.3% (active)"}, {"smiles": "COc1cc(OC)cc(C(=O)N[C@H](C(=O)OCC(=O)NC(C)c2ccccc2)C(C)C)c1", "note": "(stereo partly drawn)", "inhibition": "6.73%"}, {"smiles": "CCCSc1nc2c(c(=O)n(C)c(=O)n2C)n1Cc1ccc(C)cc1", "inhibition": "20.4%"}, {"smiles": "CN(C(=O)CN(CCO)CC(=O)N(C)C(C)(C)Cc1ccccc1)C(C)(C)Cc1ccccc1", "inhibition": "74.1% (active)"}, {"smiles": "CCC(c1nnnn1Cc1ccco1)N(CCc1ccccc1)Cc1cc2cccc(C)c2[nH]c1=O", "note": "(stereo not drawn)", "inhibition": "13.9%"}, {"smiles": "c1ccc2c(c1)OCC(CNc1ncnc3nc[nH]c13)O2", "note": "(stereo not drawn)", "inhibition": "103% (active)"}, {"smiles": "c1ccc(-c2csc(N3CCc4ccccc4C3)n2)cc1", "inhibition": "0.61%"}, {"smiles": "CCCn1c(O)c(CN2CCCC(C)C2)c(C)c(C#N)c1=O", "note": "(stereo not drawn)", "inhibition": "11.4%"}, {"smiles": "NC(Cc1ccccc1)c1csc(Nc2cc(Oc3ccccc3)ncn2)n1", "note": "(stereo not drawn)", "inhibition": "34.3% (active)"}, {"smiles": "CCCc1cc(C(=O)Nc2ccc(C(=O)OC)cc2)cs1", "inhibition": "11.2%"}, {"smiles": "O=C(O)C1CC=CCC1C(=O)NCCc1ccccc1", "note": "(stereo not drawn)", "inhibition": "3.62%"}, {"smiles": "COc1ccc2cc(-c3[nH]ncc3CNCCn3nc(C)cc3C)ccc2c1", "inhibition": "4.6%"}, {"smiles": "O=c1cnnc(Nc2ccccc2)[nH]1", "inhibition": "7.9%"}, {"smiles": "S=C(NCCc1ccccc1)N1CCn2cccc2C1c1ccncc1", "note": "(stereo not drawn)", "inhibition": "21.8% (active)"}, {"smiles": "Nc1nonc1-n1nnc(C(=O)N/N=C/c2ccc(Cl)cc2)c1-c1ccc2c(c1)OCO2", "inhibition": "-0.91%"}, {"smiles": "CCCCC(=O)NNC(=S)NC(=O)C(c1ccccc1)c1ccccc1", "inhibition": "91% (active)"}, {"smiles": "COc1ccc(NC(=O)C(=O)NCC(c2ccco2)N2CCc3ccccc3C2)cc1", "note": "(stereo not drawn)", "inhibition": "9.37%"}, {"smiles": "O=C(NCCc1ccccc1)C(=O)NCC1OCCN1S(=O)(=O)c1cccs1", "note": "(stereo not drawn)", "inhibition": "10.6%"}]}]}
